Data: ChEMBL document CHEMBL1955865, “Synthesis of novel spirooxindole derivatives by one pot multicomponent reaction and their antimicrobial activity” (2012)
In brackets after ≈: the same amount, converted by molar mass. Activity calls are given as the source filed them. No cut-off for these calls is given here.

Legend:
Staphylococcus aureus [1] = assay: Antibacterial activity against Staphylococcus aureus MTCC 96 after 24 hrs by twofold serial dilution method; format: functional; conditions: MTCC 96, 24 h
Summary of the method: (§1)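 Bacteria grown in Mueller Hinton broth for 24 h at 37 °C and diluted to about 10^4 CFU/ml. Compound in 2% DMSO was serially diluted two-fold (1000 to 15.62 µg/ml) in medium in 96-well plates and inoculated. Plates were incubated 24 h at 37 °C. 5 µl of broth was spotted onto MHA, and MIC was taken as the lowest concentration with no visible growth on agar.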

Staphylococcus aureus [2] = assay: Antibacterial activity against methicillin-resistant Staphylococcus aureus after 24 hrs by twofold serial dilution method; format: functional
Summary of the method: (§2)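 Broth microdilution in MHB following the standard bacterial reference method. Compound was dissolved in DMSO (2%) and serially diluted two-fold from 1000 to 15.62 µg/ml in 96-well plates, with an inoculum of about 10^4 CFU/ml. Streptomycin and ciprofloxacin were positive controls. After 24 h at 37 °C, 5 µl of broth was subcultured on MHA. MIC was the lowest concentration without visible growth on agar.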

Micrococcus luteus [3] = assay: Antibacterial activity against Micrococcus luteus after 24 hrs by twofold serial dilution method; format: functional; summary of the method: as §1
Klebsiella aerogenes [4] = assay: Antibacterial activity against Enterobacter aerogenes MTCC 111 after 24 hrs by twofold serial dilution method; format: functional; conditions: MTCC 111, 24 h; summary of the method: as §1
Proteus vulgaris [5] = assay: Antibacterial activity against Proteus vulgaris MTCC 1771 after 24 hrs by twofold serial dilution method; format: functional; conditions: MTCC 1771, 24 h; summary of the method: as §1
Klebsiella pneumoniae [6] = assay: Antibacterial activity against Klebsiella pneumoniae MTCC 109 after 24 hrs by twofold serial dilution method; format: functional; conditions: MTCC 109, 24 h; summary of the method: as §1
Salmonella typhimurium [7] = assay: Antibacterial activity against Salmonella Typhimurium MTCC 1251 after 24 hrs by two-fold serial dilution method; format: functional, Salmonella enterica subsp. enterica serovar Typhimurium; conditions: Salmonella enterica, MTCC 1251, 24 h; summary of the method: as §1
[8] = system: Salmonella enterica subsp. enterica serovar Paratyphi B; assay: Antibacterial activity against Salmonella paratyphi B after 24 hrs by twofold serial dilution method; format: functional; summary of the method: as §2
[9] = Antifungal activity against Malassezia pachydermatis at 1000 ug/disc after 48 hrs by disc diffusion assay; format: functional
Summary of the method: (§3)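 Fungal disc diffusion with inoculum from SDA spores (filamentous) or SDB culture (yeast). Test cultures were swabbed on agar, and discs at 1000 µg/disc were left 30 min at room temperature, with a solvent negative control. Plates were incubated 48 h at 27 °C. Zone of inhibition was measured in mm, and the experiment was repeated twice.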

Candida albicans [10] = assay: Antifungal activity against Candida albicans MTCC 227 at 1000 ug/disc after 48 hrs by disc diffusion assay; format: functional; conditions: for zone of inhibition at 1000 µg/disc: MTCC 227, 48 h, read-out: IZ; summary of the method: as §3
Botrytis cinerea [11] = assay: Antifungal activity against Botrytis cinerea at 1000 ug/disc after 48 hrs by disc diffusion assay; format: functional; conditions: for zone of inhibition at 1000 µg/disc: read-out: IZ; summary of the method: as §3
Staphylococcus aureus [12] = assay: Antibacterial activity against Staphylococcus aureus MTCC 96 at 1000 ug/disc after 24 hrs by disc diffusion assay; format: functional; conditions: for zone of inhibition at 1000 µg/disc: MTCC 96, 24 h, read-out: IZ
Summary of the method: (§4)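 Disc diffusion on Mueller Hinton agar. Cultures (about 10^4 CFU/ml) were swabbed on and dried 10 min. Discs loaded at 1000 µg/disc were left 30 min at room temperature for diffusion, with a solvent negative control. Plates were incubated 24 h at 37 °C. Inhibition zones were measured in mm, and the experiment was done twice.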

Staphylococcus aureus [13] = assay: Antibacterial activity against methicillin-resistant Staphylococcus aureus at 1000 ug/disc after 24 hrs by disc diffusion assay; format: functional; conditions: for zone of inhibition at 1000 µg/disc: read-out: IZ
Summary of the method: (§5)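 Disc diffusion on Mueller Hinton agar. Bacteria were grown 24 h at 37 °C in MHB and diluted to about 10^4 CFU/ml, swabbed onto plates and dried 10 min. Discs were loaded at 1000 μg/disc and held 30 min at room temperature for diffusion. Solvent served as negative control. After 24 h at 37 °C, inhibition zones were read in mm; run twice.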

Micrococcus luteus [14] = assay: Antibacterial activity against Micrococcus luteus at 1000 ug/disc after 24 hrs by disc diffusion assay; format: functional; conditions: read-out: IZ; summary of the method: as §4
Klebsiella aerogenes [15] = assay: Antibacterial activity against Enterobacter aerogenes MTCC 111 at 1000 ug/disc after 24 hrs by disc diffusion assay; format: functional; conditions: for zone of inhibition at 1000 µg/disc: MTCC 111, 24 h, read-out: IZ; summary of the method: as §4
Proteus vulgaris [16] = assay: Antibacterial activity against Proteus vulgaris MTCC 1771 at 1000 ug/disc after 24 hrs by disc diffusion assay; format: functional; conditions: for zone of inhibition at 1000 µg/disc: MTCC 1771, 24 h, read-out: IZ; summary of the method: as §4
Klebsiella pneumoniae [17] = assay: Antibacterial activity against Klebsiella pneumoniae MTCC 109 at 1000 ug/disc after 24 hrs by disc diffusion assay; format: functional; conditions: for zone of inhibition at 1000 µg/disc: MTCC 109, 24 h, read-out: IZ; summary of the method: as §4
Salmonella typhimurium [18] = assay: Antibacterial activity against Salmonella Typhimurium MTCC 1251 at 1000 ug/disc after 24 hrs by disc diffusion assay; format: functional, Salmonella enterica subsp. enterica serovar Typhimurium; conditions: Salmonella enterica, MTCC 1251, 24 h; read-out: IZ; summary of the method: as §4
[19] = system: Salmonella enterica subsp. enterica serovar Paratyphi B; assay: Antibacterial activity against Salmonella paratyphi B at 1000 ug/disc after 24 hrs by disc diffusion assay; format: functional; conditions: for zone of inhibition at 1000 µg/disc: read-out: IZ; summary of the method: as §5
[20] = Antifungal activity against Malassezia pachydermatis after 48 to 72 hrs by twofold serial dilution method; format: functional
Summary of the method: (§6)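 Broth two-fold serial dilution, 1000 to 15.62 µg/ml, with compound dissolved in 2% DMSO, in 96-well plates. Filamentous fungal spores came from 10-day SDA slants at 28 °C, and yeast from SDB grown 48 h at 28 °C. Incubation was 48-72 h at 28 °C. MIC was the lowest concentration with no visible fungal growth.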

Candida albicans [21] = assay: Antifungal activity against Candida albicans MTCC 227 after 48 to 72 hrs by twofold serial dilution method; format: functional; summary of the method: as §6
Botrytis cinerea [22] = assay: Antifungal activity against Botrytis cinerea after 48 to 72 hrs by twofold serial dilution method; format: functional; summary of the method: as §6

Row | Structure (SMILES) | inhibition zone (IZ) [9] | zone of inhibition at 1000 µg/disc (Botrytis cinerea [11]) [mm] | zone of inhibition at 1000 µg/disc (Staphylococcus aureus [12]) [mm] | zone of inhibition at 1000 µg/disc (Staphylococcus aureus [13]) [mm] | zone of inhibition at 1000 µg/disc (Micrococcus luteus [14]) [mm] | zone of inhibition at 1000 µg/disc (Klebsiella aerogenes [15]) [mm] | zone of inhibition at 1000 µg/disc (Proteus vulgaris [16]) [mm] | zone of inhibition at 1000 µg/disc (Klebsiella pneumoniae [17]) [mm] | zone of inhibition at 1000 µg/disc (Salmonella typhimurium [18]) [mm] | zone of inhibition at 1000 µg/disc [19] [mm] | zone of inhibition at 1000 µg/disc (Candida albicans [10]) [mm] | inhibition zone (IZ) [19] | other results
1 | O=C(O)c1cn(C2CC2)c2cc(N3CCNCC3)c(F)cc2c1=O [CIPROFLOXACIN] |  |  |  |  |  |  |  |  |  |  |  |  | MIC (Staphylococcus aureus [1]): < 0.78 µg/mL; MIC (Staphylococcus aureus [2]): > 100 µg/mL; MIC (Micrococcus luteus [3]): > 100 µg/mL; MIC (Klebsiella aerogenes [4]): < 0.78 µg/mL; MIC (Proteus vulgaris [5]): < 0.78 µg/mL; MIC (Klebsiella pneumoniae [6]): < 0.78 µg/mL; MIC (Salmonella typhimurium [7]): > 100 µg/mL; MIC [8]: 6.25 µg/mL (≈ 18.9 µM)
2 | Cc1ccc2c(c1)C1(C(=O)N2)C2=C(C(=O)c3ccccc3C2=O)C2CCCN21 (stereo not given) | 9 mm | 9 | 10 | 8 | 11 | 9 | 9 | 10 | 11 | 8 |  |  | inhibition zone (IZ) (Candida albicans [10]): inactive
3 | C=CCN1C(=O)C2(C3=C(CN2C)C(=O)c2ccccc2C3=O)c2ccccc21 (stereo not given) | 9 mm | 8 | 11 | 9 | 10 | 9 | 8 | 9 | 11 |  | 9 | inactive | 
4 | CN1C(=O)C2(C3=C(C(=O)c4ccccc4C3=O)C3CCCN32)c2ccccc21 (stereo not given) | 10 mm | 8 | 10 | 8 | 9 | 9 | 8 | 9 | 11 |  | 10 | inactive | 
5 | CN1CC2=C(C(=O)c3ccccc3C2=O)C12C(=O)Nc1ccc(Cl)cc12 (stereo not given) | 10 mm | 8 | 14 | 11 | 12 | 10 | 10 | 13 | 11 | 13 | 9 |  | 
6 | C=CCN1C(=O)C2(C3=C(C(=O)c4ccccc4C3=O)C3CCCN32)c2ccccc21 (stereo not given) | inactive |  | 8 |  | 9 |  |  |  | 9 |  |  | inactive | inhibition zone (IZ) (Candida albicans [10]): inactive; inhibition zone (IZ) (Botrytis cinerea [11]): inactive; inhibition zone (IZ) (Staphylococcus aureus [13]): inactive; inhibition zone (IZ) (Klebsiella aerogenes [15]): inactive; inhibition zone (IZ) (Proteus vulgaris [16]): inactive; inhibition zone (IZ) (Klebsiella pneumoniae [17]): inactive
7 | C#CCN1C(=O)C2(C3=C(C(=O)c4ccccc4C3=O)C3CCCN32)c2ccccc21 (stereo not given) | inactive | 9 |  |  | 9 |  | 8 |  | 9 | 8 | 8 |  | inhibition zone (IZ) (Staphylococcus aureus [12]): inactive; inhibition zone (IZ) (Staphylococcus aureus [13]): inactive; inhibition zone (IZ) (Klebsiella aerogenes [15]): inactive; inhibition zone (IZ) (Klebsiella pneumoniae [17]): inactive
8 | O=C1C2=C(C(=O)c3ccccc31)C1(C(=O)Nc3ccc(Cl)cc31)N1CCCC21 (stereo not given) | 9 mm |  | 12 | 9 | 10 | 9 | 9 | 11 | 10 |  |  | inactive | inhibition zone (IZ) (Candida albicans [10]): inactive; inhibition zone (IZ) (Botrytis cinerea [11]): inactive
9 | CCN1C(=O)C2(C3=C(CN2C)C(=O)c2ccccc2C3=O)c2ccccc21 (stereo not given) | 11 mm | 8 | 22 | 13 | 18 | 12 | 15 | 12 | 19 | 10 | 10 |  | MIC (Staphylococcus aureus [1]): 15.6 µg/mL (≈ 43.6 µM); MIC (Staphylococcus aureus [2]): 250 µg/mL (≈ 698 µM); MIC (Micrococcus luteus [3]): 31.2 µg/mL (≈ 87.2 µM); MIC (Klebsiella aerogenes [4]): 250 µg/mL (≈ 698 µM); MIC (Proteus vulgaris [5]): 62.5 µg/mL (≈ 174 µM); MIC (Klebsiella pneumoniae [6]): 250 µg/mL (≈ 698 µM); MIC (Salmonella typhimurium [7]): 31.2 µg/mL (≈ 87.2 µM); MIC [8]: 500 µg/mL (≈ 1400 µM); MIC [20]: 250 µg/mL (≈ 698 µM); MIC (Candida albicans [21]): 500 µg/mL (≈ 1400 µM); MIC (Botrytis cinerea [22]): 500 µg/mL (≈ 1400 µM)
10 | O=C1C2=C(C(=O)c3ccccc31)C1(C(=O)N(Cc3ccccc3)c3ccccc31)N1CCCC21 (stereo not given) | 9 mm |  | 10 | 8 | 9 | 8 | 10 | 8 | 9 |  | 8 | inactive | inhibition zone (IZ) (Botrytis cinerea [11]): inactive
11 | CN1CC2=C(C(=O)c3ccccc3C2=O)C12C(=O)c1cccc3cccc2c13 (stereo not given) | 8 mm | 9 | 9 |  | 8 |  | 8 | 9 | 10 |  | 8 | inactive | inhibition zone (IZ) (Staphylococcus aureus [13]): inactive; inhibition zone (IZ) (Klebsiella aerogenes [15]): inactive
12 | CN1CC2=C(C(=O)c3ccccc3C2=O)C12C(=O)N(Cc1ccccc1)c1ccccc12 (stereo not given) | 9 mm | 10 | 9 | 8 | 9 | 8 | 8 | 10 | 9 | 8 | 8 |  | 
13 | OC(Cn1cncn1)(Cn1cncn1)c1ccc(F)cc1F [FLUCONAZOLE] |  |  |  |  |  |  |  |  |  |  |  |  | MIC [20]: 12.5 µg/mL (≈ 40.8 µM); MIC (Candida albicans [21]): > 100 µg/mL; MIC (Botrytis cinerea [22]): inactive
14 | CN1CC2=C(C(=O)c3ccccc3C2=O)C12C(=O)c1ccccc1C2=O | inactive | 9 | 9 |  | 8 | 8 | 8 | 9 | 10 | 9 |  |  | inhibition zone (IZ) (Candida albicans [10]): inactive; inhibition zone (IZ) (Staphylococcus aureus [13]): inactive
15 | CC(=O)N1CCN(c2ccc(OCC3COC(Cn4ccnc4)(c4ccc(Cl)cc4Cl)O3)cc2)CC1 (stereo not given) [KETOCONAZOLE] | 28 mm |  |  |  |  |  |  |  |  |  | 22 |  | inhibition zone (IZ) (Botrytis cinerea [11]): inactive; MIC [20]: 15 µg/mL (≈ 28.2 µM); MIC (Candida albicans [21]): 25 µg/mL (≈ 47 µM); MIC (Botrytis cinerea [22]): 25 µg/mL (≈ 47 µM)
